# Source: PubChem BioAssay
# HNF4A DNA FP – change in binding of human HNF4A to DNA, primary screen, biochemical, fluorescence polarization, FITC-DNA; Hepatocyte nuclear factor 4-alpha (Homo sapiens), P41235; 1 h; activity change, % at 10 µM; 360,000 tested, 0.3% active; AID 1224865, 2016; in the data active = activity change above about 30%, passing the limit was not always enough
# CSN deneddyl inh – inhibitors of CSN-mediated cullin deneddylation, primary screen, biochemical, fluorescence polarization, uHTS; 360,000 tested, 0.38% active; COP9 signalosome complex subunit 5 (Homo sapiens), Q92905; Purified CSN, SCF-Nedd8-OG deneddylation; inhibition, % at 12.5 µM; AID 651999, 2013;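 active = pattern-corrected inhibition above about 35%, with an unprinted fluorescence ratio check between 0.5 and 1.5, limit read from the data, passing the limit was not always enough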;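 note: 0% = enzyme with substrate and 100% = substrate without enzyme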
#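 Assay system: purified human Csn5 enzyme expressed in HEK293T cells; Input: 0.24 nM Csn5 enzyme, final concentration; Reagent: 10 nM SCFSkp2-Nedd8OG; Compound dosing: 12.5 µM single point; Times: reaction 90 min, room temperature; Technique: fluorescence polarization readout.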
# TPT1 inhibitor – Candida albicans TPT1 enzyme inhibitors, primary screen, biochemical, fluorescence polarization. 300,000 tested, 0.81% active. tRNA 2'-phosphotransferase TPT1 (Candida albicans SC5314). recombinant caTPT1, FP RNA substrate dephosphorylation. inhibition, % at 5 µM;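 active = inhibition above the mean of all tested compounds plus 3 SD, set per screening campaign, cut at about 24% in these data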;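 note: plate controls were DMSO alone for no effect and ferristatin control at 100 nM for full effect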
# Rev-erbA mod – modulators of Rev-erb alpha DNA binding, primary screen, biochemical, FITC-DNA, fluorescence polarization, uHTS. Rev-erbα–FITC-DNA binding, 90 min. Nuclear receptor subfamily 1 group D member 1 (Homo sapiens), P20393. 370,000 tested, 0.79% active. activity, % at 10 µM;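 active = activity above about 14%, limit read from the data; passing the limit was not always enough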;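 note: 0% = DMSO wells with 35 nM protein and 100% = DMSO wells with 750 nM protein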
# CSN deneddyl val – Csn5 deneddylation inhibitors, confirmation, biochemical, fluorescence polarization, single concentration, SCF-Nedd8OG substrate | shares compounds with CSN deneddyl inh | Csn5 deneddylation of SCF-Nedd8OG, 90 min | inhibition, % at 16.6 µM | 540 tested, 62% active | AID 720654, 2013; in the data active = inhibition above about 50%;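 note: 0% = DMSO with enzyme and 100% = no enzyme wells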
# MMP-2 counter – MMP-2 protease inhibition counter-screen, confirmation, counter-screen for CSN deneddylation inhibitor project, biochemical, fluorescence, single concentration. AID 720655, 2013. recombinant MMP-2, FRET substrate fluorescence, 60 min. inhibition, % at 16.6 µM. 540 tested, 33% active. shares compounds with CSN deneddyl inh;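 active = corrected plate-normalized z-score of 5 or more, or -5 or less, or inhibition of 15% or more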;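 note: plate controls were DMSO wells with enzyme for no effect and buffer wells lacking MMP-2 for full effect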
# Thrombin counter – counter-screen for CSN deneddylation inhibitors: bovine thrombin inhibition | shares compounds with CSN deneddyl inh | bovine thrombin cleavage of Ub4-pepOG, fluorescence polarization | inhibition, % at 16.6 µM | 540 tested, 49% active;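 active = inhibition at or above a set limit, with a fluorescence interference ratio between 0.5 and a set maximum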
# Target sequence (P00735 whole entry, looked up): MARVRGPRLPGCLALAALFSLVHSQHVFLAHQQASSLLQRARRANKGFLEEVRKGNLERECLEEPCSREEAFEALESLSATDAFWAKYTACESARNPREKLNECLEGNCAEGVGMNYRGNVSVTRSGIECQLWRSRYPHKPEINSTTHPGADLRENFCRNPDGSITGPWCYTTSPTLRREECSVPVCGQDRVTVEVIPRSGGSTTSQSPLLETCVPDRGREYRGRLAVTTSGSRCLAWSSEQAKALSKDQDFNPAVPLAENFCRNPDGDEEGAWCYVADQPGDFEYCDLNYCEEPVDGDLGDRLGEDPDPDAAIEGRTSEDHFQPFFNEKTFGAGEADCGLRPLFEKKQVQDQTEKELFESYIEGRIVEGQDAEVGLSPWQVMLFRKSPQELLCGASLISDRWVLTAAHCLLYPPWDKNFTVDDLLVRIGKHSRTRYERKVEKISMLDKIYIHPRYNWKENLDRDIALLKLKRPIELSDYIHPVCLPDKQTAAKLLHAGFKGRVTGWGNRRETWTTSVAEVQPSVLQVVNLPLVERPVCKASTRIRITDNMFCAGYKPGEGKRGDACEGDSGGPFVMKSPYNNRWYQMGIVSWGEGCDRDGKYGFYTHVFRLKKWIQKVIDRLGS
# Numbers without * were called inactive; x = not tested or not shown. This is a sample that favours compounds with a hit; in the whole collection about 1.7% have one here.
SMILES,HNF4A DNA FP,CSN deneddyl inh,TPT1 inhibitor,Rev-erbA mod,CSN deneddyl val,MMP-2 counter,Thrombin counter
CN(/N=C/c1cccnc1)C1=NS(=O)(=O)c2ccccc21,3,-4,7,0,x,x,x
CCOc1cc(/C=C2/C(=N)N3C(=NC2=O)SN=C3S(C)(=O)=O)ccc1OS(=O)(=O)c1ccccc1,7,12,15,x,x,x,x
COC(=O)C1CCN(C2CN(Cc3cn(Cc4ccc(C(F)(F)F)cc4)nn3)S(=O)(=O)C2)CC1 (centres undefined),x,x,x,4,x,x,x
Cc1[nH]c(=O)[nH]c(=O)c1CCSSCCc1c(C)[nH]c(=O)[nH]c1=O,x,x,x,2,x,x,x
O=C1C=C(NCc2ccccc2)c2ccccc2C1=O,0,72*,x,-5,77*,9,-24
CC1CN(c2nc3ccccc3nc2NS(=O)(=O)c2ccccc2)CC(C)O1 (centres undefined),3,-4,x,-4,x,x,x
CCOC(=O)C(C)N1C(=O)S/C(=C\c2ccc(-c3ccccc3C(=O)O)o2)C1=O (centres undefined),-35,48*,3,-7,x,25*,9
CCN(CC)CCOC(=O)c1ccc(N/C=C(/C#N)c2nc(-c3cc4ccccc4oc3=O)cs2)cc1,161,119*,x,1,-62,-267*,21*
CCS(=O)(=O)C1=NN2C(=N)/C(=C\c3ccc(SCc4ccco4)o3)C(=O)N=C2S1,32,116*,x,-28,-5,14,54*
COc1cc(/C=C2\SC(=S)N(NC(=O)c3cccc(O)c3)C2=O)ccc1O,47*,50*,x,1,96*,-3,40*
CC1=C(C(=O)OC(C)C)C(c2ccc(Cl)cc2)n2c(sc(=Cc3ccc(OCC(=O)O)cc3)c2=O)=N1 (centres undefined),-15,84*,x,-14,21,10,26*
COc1ccc(O)c(/C=N/NC(=O)c2c(C)nnn2-c2nonc2N)c1,41*,88*,-5,1,-8,33*,8
Brc1ccc(-c2nn3c(-c4ccco4)nnc3s2)o1,-21,41*,0,-12,95*,14,0
Cc1ccc(N=C2NC(=O)/C(=C/C=C/c3ccco3)S2)cc1,0,49*,17,-15,93*,17*,-1
COC(=O)C1=C(C)N(Cc2cccc(C(F)(F)F)c2)C(=NCc2ccc(OC)cc2)NC1c1ccc(F)cc1 (centres undefined),x,x,x,0,x,x,x
COc1ccccc1-n1cnc2c(c1=O)c1nc3ccccc3nc1n2-c1ccc(C)c(C)c1,23,88*,x,-25,124*,9,2
CC(=O)c1cccc(NC(=O)/C=C/c2ccc([N+](=O)[O-])s2)c1,7,35*,x,-6,97*,6,4
CC(C)CN1C(=O)[C@]2(CC(=O)N(C)C2c2ccccc2)c2cc(-n3cc(CO)nn3)ccc21 (some centres undefined),x,x,x,-6,x,x,x
COc1ccc(/C=C(/C(=O)c2ccc(Cl)cc2Cl)n2cncn2)cc1,-2,4,0,-1,x,x,x
C=CCNC(=O)Nc1ccc2c(c1)[C@@]1(CC(=O)N(CC(C)C)C1c1ccccc1)C(=O)N2C (some centres undefined),x,x,x,0,x,x,x
CN(C)c1ccc2nc3ccc(=O)cc-3sc2c1,-18,55*,x,-30,104*,26*,14
COC(=O)c1cccc(OC[C@@H](O)CN2CCC(C(O)(c3ccccc3)c3ccccc3)CC2)c1,x,x,x,2,x,x,x
Cc1cc(C(=O)O)ccc1-c1ccc(/C=C2\NC(=O)N(Cc3ccccc3Cl)C2=O)o1,-15,34,6,x,x,x,x
CN(C)CCCN(C(=O)c1ccc(S(=O)(=O)N2CCc3ccccc3C2)cc1)c1nc2ccc(F)cc2s1,57*,99*,-4,2,-33,-1,-14
CCC(=O)OCCCN1CCC2(CCC(c3ccccc3)CC2)C1=O (centres undefined),x,x,x,-1,x,x,x
O=C(O)CCCN1C(=O)/C(=C\C(Cl)=C\c2ccccc2)SC1=S,-7,40*,x,2,75*,30*,-3
